The results in this text go back to ChEMBL document CHEMBL1126267, “A novel synthesis and potent antiinflammatory activity of 4-hydroxy-2(1H)-oxo-1-phenyl-1,8-naphthyridine-3-carboxamides” (1992).

Common to all, as to type: functional
Assay [1] deals with Rattus norvegicus. As to the kind of experiment: Compound was tested for the inhibition of rat reversed passive Arthus pleurisy after peroral administration of 100 mg/kg dose at 0.73 mL of exudate volume with 0.86 mL of control (injected intrapleurally). To be noted: route oral. A digest of the protocol:
(§1)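 Male Wistar rats (about 250 g) were given compound orally before the antiserum. Under ether anesthesia, 0.2 mL rabbit anti-egg albumin antiserum was injected intrapleurally. After 30 min, egg albumin (15 mg/100 g body weight in 0.1 mL saline) was given iv. Rats were killed 4.5 h later and the thoracic cavity was rinsed with 5 mL saline. Exudate volume and infiltrated cell number were measured, with inhibition % versus controls as mean ± SEM.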

For assay [2], the system named is Rattus norvegicus. As to the kind of experiment: Compound was tested for the inhibition of rat reversed passive Arthus pleurisy after peroral administration of 100 mg/kg dose at 3.37*10e6 no of cells with 3.86*10e6 cells of control. To be noted: route oral. The method in brief:
(§2)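 Male Wistar rats (about 250 g) under ether received 0.2 mL rabbit anti-egg-albumin antiserum intrapleurally. Thirty min later they got 15 mg EA/100 g body weight in 0.1 mL saline iv. Compounds were given orally beforehand. Rats were killed 4.5 h after induction and the thoracic cavity rinsed with 5 mL saline. Exudate volume and infiltrated cell count were read as mean ± SE. % inhibition is versus control.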

The test system of assay [3] is Rattus norvegicus. Kind of assay: Inhibition of Zymosan-induced rat's paw edema(ZPE) after peroral administration of 100 mg/kg dose. Conditions: route oral. A digest of the protocol:
(§3)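 Male Wistar rats (about 150 g) were dosed orally with compound suspended in 5% arabic gum, 1 h before a subplantar hind-paw injection of 0.1 mL saline. The irritant was 1% zymosan for 33 or 1% λ-carrageenin for 34. Paw volume was measured by plethysmograph before dosing and at 4 h (zymosan) or 3 h (carrageenin). Swelling is relative to initial volume, as mean ± SEM. % inhibition is versus the control group's mean swelling.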

The test system of assay [4] is Rattus norvegicus. Kind of assay: Inhibition of carrageenan-induced rat's paw edema (CPE) after peroral administration of 100 mg/kg dose. To be noted: route oral. A digest of the protocol: as §3
(Carrageenan injected into the paw causes an acute inflammation.)

The test system of assay [5] is Rattus norvegicus. Kind of assay: Antiinflammatory activity on Carrageenan rat's paw edema(CPE) after peroral administration of 100 mg/kg dose with control swelling of 90.0%. To be noted: route oral.
Assay [6] relates to Rattus norvegicus. Kind of assay: Antiinflammatory activity on Zymosan-induced rat's paw edema(ZPE) after peroral administration of 100 mg/kg dose with control swelling of 85.5%. Conditions: route oral. The method in brief:
(§4)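 Male Wistar rats weighing about 150 g were dosed orally with compound suspended in 5% arabic gum. 1 h later, 1% zymosan in 0.1 mL saline was injected subplantarly into the hind paw. Paw volume was measured by plethysmograph before dosing and 4 h after zymosan, with edema as the volume difference. Inhibition % was derived from mean swelling versus the control group.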

Assay [7] has as its system Rattus norvegicus. Kind of assay: Compound was tested for the inhibition of rat reversed passive Arthus pleurisy after peroral administration of 100 mg/kg dose at 2.96*10e6 no of cells with 3.86*10e6 cells of control. To be noted: route oral. The method in brief: as §1
Assay [8] relates to Rattus norvegicus. Kind of assay: Compound was tested for the inhibition of rat reversed passive Arthus pleurisy after peroral administration of 10 mg/kg dose at 0.37+/-0.07 mL of exudate volume (injected intrapleurally). Conditions: route oral. The method in brief: as §1
Assay [9] deals with Rattus norvegicus. Kind of assay: Compound was tested for the inhibition of arachidonic acid-induced rat's paw edema(APE) after peroral administration of 10 mg/kg dose. Conditions: route oral. A digest of the protocol:
(§5)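 Test: arachidonic acid paw edema in male Wistar rats of about 150 g. Oral dosing in 5% arabic gum came 1 h before subplantar injection of 1% arachidonic acid sodium salt in 0.1 mL saline into the hind paw. Plethysmograph paw volume was read before dosing and 1 h post-irritant, and edema = volume difference. % inhibition was taken from mean swelling against controls.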

Assay [10] concerns Rattus norvegicus. Kind of assay: Compound was tested for the inhibition of Carrageenan rat's paw edema(CPE) after peroral administration of 10 mg/kg dose.
Assay [11] relates to Rattus norvegicus. Kind of assay: Compound was tested for the inhibition of arachidonic acid-induced rat's paw edema(APE) after peroral administration of 10 mg/kg dose with control swelling of 51.6%. Conditions: route oral. A digest of the protocol:
as §5

Assay [12] relates to Rattus norvegicus. Kind of assay: Compound was tested for the inhibition of arachidonic acid-induced rat's paw edema(APE) after peroral administration of 3 mg/kg dose with control swelling of 51.6%. To be noted: route oral. The method in brief: as §5
Assay [13] deals with Rattus norvegicus. Kind of assay: Antiinflammatory activity on Zymosan-induced rat's paw edema(ZPE) after peroral administration of 3 mg/kg dose with control swelling of 68.1%. To be noted: route oral. The method in brief:
as §4

Assay [14] deals with Rattus norvegicus. As to the kind of experiment: Compound was tested for the inhibition of rat reversed passive Arthus pleurisy after peroral administration of 25 mg/kg dose at 4.25+/-0.1*10e6 no of cells. To be noted: route oral. A digest of the protocol:
as §2

The test system of assay [15] is Rattus norvegicus. As to the kind of experiment: Antiinflammatory activity on Zymosan-induced rat's paw edema(ZPE) after peroral administration of 30 mg/kg dose with control swelling of 68.1%. To be noted: route oral. The method in brief:
as §4

In assay [16] the test system is Rattus norvegicus. Kind of assay: Antiinflammatory activity on Carrageenan rat's paw edema(CPE) after peroral administration of 3 mg/kg dose with control swelling of 75.8%. To be noted: route oral.
The subject of assay [17] is Rattus norvegicus. Kind of assay: Compound was tested for the inhibition of rat reversed passive Arthus pleurisy after peroral administration of 25 mg/kg dose at 0.32+/-0.07 mL of exudate volume (injected intrapleurally). To be noted: route oral. A digest of the protocol: as §2
Assay [18] has as its system Rattus norvegicus. Kind of assay: Antiinflammatory activity on Carrageenan rat's paw edema(CPE) after peroral administration of 100 mg/kg dose with control swelling of 64.2%. To be noted: route oral.
Assay [19] concerns Rattus norvegicus. As to the kind of experiment: Compound was tested for the inhibition of arachidonic acid-induced rat's paw edema(APE) after peroral administration of 30 mg/kg dose. To be noted: route oral. A digest of the protocol:
as §5

Assay [20] deals with Rattus norvegicus. Kind of assay: Compound was tested for the inhibition of Carrageenan rat's paw edema(CPE) after peroral administration of 3 mg/kg dose. To be noted: route oral.
Assay [21] has as its system Rattus norvegicus. Kind of assay: Antiinflammatory activity on Carrageenan rat's paw edema(CPE) after peroral administration of 30 mg/kg dose with control swelling of 75.8%. To be noted: route oral.
In assay [22] the test system is Rattus norvegicus. As to the kind of experiment: Compound was tested for the inhibition of rat reversed passive Arthus pleurisy after peroral administration of 10 mg/kg dose at 4.30+/-0.41*10e6 no of cells. Conditions: route oral. A digest of the protocol: as §1
The subject of assay [23] is Rattus norvegicus. Kind of assay: Compound was tested for the inhibition of rat reversed passive Arthus pleurisy after peroral administration of 5 mg/kg dose at 3.54+/-0.06*10e6 no of cells. To be noted: route oral. A digest of the protocol:
as §2

The subject of assay [24] is Rattus norvegicus. Kind of assay: Compound was tested for the inhibition of arachidonic acid-induced rat's paw edema(APE) after peroral administration of 3 mg/kg dose. To be noted: route oral. The method in brief: as §5
Assay [25] deals with Rattus norvegicus. As to the kind of experiment: Compound was tested for the inhibition of Zymosan-induced rat's paw edema(ZPE) after peroral administration of 3 mg/kg dose. To be noted: route oral. The method in brief: as §4
Assay [26] has as its system Rattus norvegicus. Kind of assay: Compound was tested for the inhibition of rat reversed passive Arthus pleurisy after peroral administration of 100 mg/kg dose at 0.28+/-0.06 mL of exudate volume (injected intrapleurally). To be noted: route oral. The method in brief: as §1
Assay [27] relates to Rattus norvegicus. As to the kind of experiment: Antiinflammatory activity on Zymosan-induced rat's paw edema(ZPE) after peroral administration of 10 mg/kg dose with control swelling of 68.1%. To be noted: route oral. The method in brief:
as §4

The subject of assay [28] is Rattus norvegicus. Kind of assay: Compound was tested for the inhibition of arachidonic acid-induced rat's paw edema(APE) after peroral administration of 30 mg/kg dose with control swelling of 51.6%. Conditions: route oral.
The test system of assay [29] is Rattus norvegicus. Kind of assay: Compound was tested for the inhibition of rat reversed passive Arthus pleurisy after peroral administration of 100 mg/kg dose at 2.96 +/- 0.16*10e6 no of cells. Conditions: route oral. A digest of the protocol:
as §1

In assay [30] the test system is Rattus norvegicus. As to the kind of experiment: Compound was tested for the inhibition of rat reversed passive Arthus pleurisy after peroral administration of 100 mg/kg dose at 0.28 mL of exudate volume with 0.86 mL of control (injected intrapleurally). Conditions: route oral. A digest of the protocol: as §1
The subject of assay [31] is Rattus norvegicus. As to the kind of experiment: Antiinflammatory activity on Carrageenan rat's paw edema(CPE) after peroral administration of 10 mg/kg dose with control swelling of 75.8%. To be noted: route oral.
The test system of assay [32] is Rattus norvegicus. As to the kind of experiment: Compound was tested for the inhibition of Zymosan-induced rat's paw edema(ZPE) after peroral administration of 30 mg/kg dose. Conditions: route oral. A digest of the protocol: as §4
For assay [33], the system named is Rattus norvegicus. As to the kind of experiment: Compound was tested for the inhibition of Zymosan-induced rat's paw edema(ZPE) after peroral administration of 10 mg/kg dose. To be noted: po. The method in brief: as §4
The test system of assay [34] is Rattus norvegicus. Kind of assay: Antiinflammatory activity on Zymosan-induced rat's paw edema(ZPE) after peroral administration of 100 mg/kg dose with control swelling of 71.7%. Conditions: route oral. The method in brief:
as §4

The test system of assay [35] is Rattus norvegicus. Kind of assay: Compound was tested for the inhibition of rat reversed passive Arthus pleurisy after peroral administration of 5 mg/kg dose at 0.4+/-0.04 mL of exudate volume (injected intrapleurally). Conditions: route oral. A digest of the protocol:
as §2

For orientation: inhibition in vivo means how much of the control response was suppressed. For `Cc1ccccc1NC(=O)c1c(O)c2cccnc2n(-c2ccccc2)c1=O`, the inhibition in vivo at 100 mg/kg was determined as 16.9% in assay [1], 16.6% in assay [2], 11.7% in assay [3] and 9.8% in assay [4]. Moreover, the Swelling in assay [5] is listed as 81.2%; in assay [6], 75.5%.

One may read the Inhibition as the relative decrease from the control value, in per cent. As for `O=C(Nc1cccnc1)c1c(O)c2cccnc2n(-c2ccccc2)c1=O`, the inhibition in vivo at 100 mg/kg in assay [7] came out at 30.5%; in assay [3] it was 30.3%; in assay [4], 30.8%; in assay [26], 75.3%; in assay [29] it was 30.5%; in assay [30] it was 75.3%. Also, the inhibition in vivo at 10 mg/kg in assay [8] came to 55.7%; in assay [9] it was 44%; in [10] (Rattus norvegicus, po) it was 33.8%; in assay [22], 41.2%; in assay [33], 25.4%. The Inhibition in assay [10] (route oral, 10 mg/kg) is 22.7%. The Swelling in assay [11] was determined as 28.9%; in assay [12], 30.5%; in assay [13] it was 53.2%; in assay [15], 38.2%; in assay [16] it was 60.5%; in assay [18] it was 44.4%. The Swelling in [21] was 50.2%; in assay [27], 50.8%; in [28], 30.6%; in assay [31], 58.6%; in assay [34] it was 50%. For the same compound, the inhibition in vivo at 25 mg/kg in assay [14] is 42.1%; in [17] it was 62.9%. Further, the inhibition in vivo at 30 mg/kg in assay [19] amounted to 40.7%; in [32], 43.9%. Besides, the inhibition in vivo at 3 mg/kg in assay [20] amounted to 20.2%; in assay [24], 40.9%; in assay [25] it was 21.9%. For the same compound, the inhibition in vivo at 5 mg/kg is 33.3% in assay [23] and 50% in assay [35].
